The results in this text go back to ChEMBL document CHEMBL4118262, “Synthesis and biological evaluation of novel N-substituted nipecotic acid derivatives with an alkyne spacer as GABA uptake inhibitors” (Bioorg Med Chem, 2018).

Molecules are shown by their SMILES.

The target of assay [1] is T1, GABA transporter 4 (Mus musculus, UniProt P31650).
T1 sequence (P31650 whole entry): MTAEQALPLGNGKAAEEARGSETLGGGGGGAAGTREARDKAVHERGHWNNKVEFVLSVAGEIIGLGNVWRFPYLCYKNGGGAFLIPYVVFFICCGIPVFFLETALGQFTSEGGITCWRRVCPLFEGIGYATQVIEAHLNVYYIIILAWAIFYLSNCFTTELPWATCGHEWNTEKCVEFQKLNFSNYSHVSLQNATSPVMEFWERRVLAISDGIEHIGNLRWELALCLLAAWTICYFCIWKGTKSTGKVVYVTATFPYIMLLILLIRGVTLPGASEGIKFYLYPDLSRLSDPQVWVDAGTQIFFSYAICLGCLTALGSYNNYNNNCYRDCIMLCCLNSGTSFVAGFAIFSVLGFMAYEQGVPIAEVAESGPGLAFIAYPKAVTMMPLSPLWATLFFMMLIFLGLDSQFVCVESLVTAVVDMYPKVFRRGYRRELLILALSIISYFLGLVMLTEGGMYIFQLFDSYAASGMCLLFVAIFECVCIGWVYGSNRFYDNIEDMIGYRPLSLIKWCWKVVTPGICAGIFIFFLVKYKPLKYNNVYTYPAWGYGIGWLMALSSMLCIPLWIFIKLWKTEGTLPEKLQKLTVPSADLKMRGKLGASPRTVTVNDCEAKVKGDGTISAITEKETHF
The assay can be described thus: Inhibition of mouse GAT4 expressed in HEK293 cells assessed as decrease in [3H]GABA uptake preincubated for 25 mins followed by [3H]GABA addition measured after 4 mins by liquid scintillation counting analysis. It counts as cell-based. The essentials: (§1)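 [³H]GABA uptake assay in HEK cells expressing the mGAT subtype named in the line, run in triplicate. Potencies are given as pIC₅₀ ± SEM. No SEM is given where only one triplicate measurement was made. Where 100 µM test compound left uptake at or above 50% (pIC₅₀ ≤ 4.00), the percent remaining [³H]GABA uptake at 100 µM is reported instead.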

Assay [2] concerns the target Sodium- and chloride-dependent GABA transporter 1 (Mus musculus) (UniProt P31648). Nature of the assay: Inhibition of [2H10]NO 711 binding to mouse GAT1 expressed in HEK293 cell membranes assessed as remaining NO711 binding at 100 uM after 40 mins by LC-ESI-MS-MS analysis relative to control.
Assay [3] deals with T2, Sodium- and chloride-dependent GABA transporter 1 (Mus musculus, UniProt P31648). The assay can be described thus: Inhibition of mouse GAT1 expressed in HEK293 cells assessed as decrease in [3H]GABA uptake preincubated for 25 mins followed by [3H]GABA addition measured after 4 mins by liquid scintillation counting analysis. It counts as cell-based. The essentials:
as §1

Assay [4] addresses T2, Sodium- and chloride-dependent GABA transporter 1. The assay can be described thus: Inhibition of [2H10]NO 711 binding to mouse GAT1 expressed in HEK293 cell membranes after 40 mins by LC-ESI-MS-MS analysis. The essentials:
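MS Binding Assay on mGAT1 expressed in HEK cells, with NO711 as marker. Run in triplicate. Results are reported as pKi ± SEM. Where only one triplicate measurement was made, no SEM is given.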

Assay [5] concerns GABA transporter mGAT3 (Slc6a13) (Mus musculus). Nature of the assay: Inhibition of mouse GAT3 expressed in HEK293 cells assessed as decrease in [3H]GABA uptake at 100 uM preincubated for 25 mins followed by [3H]GABA addition measured after 4 mins by liquid scintillation counting analysis relative to control. Set-up: scale not given: the % may be the effect or the level left.
Assay [6] has as its system betaine/GABA transporter BGT1 (mGAT2, Slc6a12) (Mus musculus). The assay can be described thus: Inhibition of mouse GAT2 expressed in HEK293 cells assessed as decrease in [3H]GABA uptake at 100 uM preincubated for 25 mins followed by [3H]GABA addition measured after 10 mins by liquid scintillation counting analysis relative to control. Set-up: scale not given: the % may be the effect or the level left.

Assay [7] has as its target T3, GABA transporter 4 (Mus musculus) (UniProt P31650).
T3 sequence (whole entry): T1 sequence (P31650 whole entry)
The assay can be described thus: Inhibition of mouse GAT4 expressed in HEK293 cells assessed as decrease in [3H]GABA uptake at 100 uM preincubated for 25 mins followed by [3H]GABA addition measured after 4 mins by liquid scintillation counting analysis relative to control. Format: cell-based. Set-up: scale not given: the % may be the effect or the level left. The essentials: as §1

Assay [8] deals with Sodium- and chloride-dependent GABA transporter 1 (Mus musculus) (UniProt P31648). The assay can be described thus: Inhibition of mouse GAT1 expressed in HEK293 cells assessed as decrease in [3H]GABA uptake at 100 uM preincubated for 25 mins followed by [3H]GABA addition measured after 4 mins by liquid scintillation counting analysis relative to control. Also on record: scale not given: the % may be the effect or the level left. It counts as cell-based. Put shortly:
as §1

As for `COc1ccc(C(OCCN2CCC[C@H](C(=O)O)C2)(c2ccc(OC)cc2)c2ccc(OC)cc2C)cc1`, the IC50 in assay [1] is 1.66 µM; in assay [3], 64.6 µM. In addition, the Activity in assay [2] was determined as 59%.

For `COc1ccc(C(/C=C/CN2CCCC(C(=O)O)C2)(c2ccc(OC)cc2)c2ccc(OC)cc2)cc1` (configuration not stated), the inhibition constant Ki in assay [4] was 14.8 µM.

On to `COc1ccc(C(OCCN2CCCC(C(=O)O)C2)(c2ccc(OC)cc2C)c2ccc(OC)cc2C)cc1` (configuration not stated), for which the IC50 in assay [1] was 8.51 µM; in assay [3], 67.6 µM. In assay [4], this compound had a Ki of 38 µM.

In the case of `COc1ccc(C(C#CCN2CCCC(C(=O)O)C2)(c2ccc(OC)cc2)c2ccc3sccc3c2)cc1` (racemic), the figures for the IC50 in assay [1] and in assay [3] were 12 µM and 11 µM, respectively. Also, the Ki in assay [4] is 1.91 µM.

Turning to `COc1ccc(C(CC#CCN2CCCC(C(=O)O)C2)(c2ccc(OC)cc2)c2ccc(OC)cc2)cc1` (racemic), the IC50 is 17.4 µM in assay [1] and 52.5 µM in assay [3]. In assay [4], this compound gave a Ki of 37.2 µM.

Take `O=C(O)C1CCCN(CCC#CC(c2ccccc2)(c2ccccc2)c2ccccc2)C1` (racemic): the values for the Activity in assay [5], in assay [6] and in assay [7] were 61%, 66% and 64%, respectively. For the same compound, the IC50 in assay [3] was 0.427 µM. The compound further had an inhibitory constant (Ki) in assay [4] of 0.0912 µM.

Turning to `COc1ccc(C(C#CCN2CCCC(C(=O)O)C2)(c2ccc(OC)cc2)c2nccs2)cc1` (racemic), the Activity is 68% in assay [8], 82% in assay [5], 84% in assay [6] and 79% in assay [7]. The inhibitory constant (Ki) in assay [4] was 77.6 µM.

As for `C=C=C(CN1CCCC(C(=O)O)C1)C(c1ccc(OC)cc1)(c1ccc(OC)cc1)c1ccc(OC)cc1` (racemic), the results for the Activity in assay [8], in assay [6] and in assay [2] were 69%, 77% and 57%, respectively. In assay [1], the IC50 was 49 µM.

Consider `COc1ccc(C(C#CCN2CCCC(C(=O)O)C2)(c2ccc(OC)cc2)c2ccsc2)cc1` (racemic), for which, in assay [6], the Activity turned out to be 70%. Besides, the IC50 in assay [1] is 34.7 µM; in assay [3] it was 25.1 µM. Moreover, the Ki in assay [4] is 5.25 µM.

In the case of `O=C(O)C1CCCN(CC#CCC(c2ccccc2)(c2ccccc2)c2ccccc2)C1` (racemic), the values for the Activity in assay [5] and in assay [6] were 50% and 66%, respectively. Also, the IC50 is 70.8 µM in assay [1] and 35.5 µM in assay [3]. Further, the Ki in assay [4] was 14.5 µM.

Regarding `COc1ccc(CC(C#CCN2CCCC(C(=O)O)C2)(c2ccc(OC)cc2)c2ccc(OC)cc2)cc1` (racemic), the Activity in assay [6] was determined as 53%. Besides, the results for the IC50 in assay [1] and in assay [3] were 36.3 µM and 13.2 µM, respectively. The compound also had a Ki in assay [4] of 1.91 µM.

As for `COc1ccc(C(C#CCN2CCCC(C(=O)O)C2)(c2ccc(OC)cc2)c2ccc3c(c2)OCO3)cc1` (racemic), the IC50 in assay [1] was 51.3 µM; in assay [3] it was 22.9 µM. In addition, the inhibition constant (Ki) in assay [4] is 4.9 µM.

On to `COc1ccc(C(C#CCN2CCCC(C(=O)O)C2)c2ccc(OC)cc2)cc1` (racemic), for which, in assay [6], the Activity was 80%. In addition, the results for the IC50 in assay [1] and in assay [3] were 23.4 µM and 3.72 µM, respectively. Besides, the affinity in assay [4] corresponds to a Ki of 1.1 µM.

As for `COc1ccc(C(C#CCCN2CCCC(C(=O)O)C2)(c2ccc(OC)cc2)c2ccc(OC)cc2)cc1` (racemic), the half-inhibitory concentration (IC50) in assay [1] was 25.7 µM; in assay [3], 15.8 µM. This compound also showed a Ki in assay [4] of 2.75 µM.

Consider `COc1ccc(C(C#CCN2CCCC(C(=O)O)C2)(Cc2ccccc2)c2ccc(OC)cc2)cc1` (racemic), for which the Activity in assay [6] turned out to be 67%. Also, the IC50 in assay [1] was 41.7 µM; in assay [3] it was 8.32 µM. Besides, in assay [4], the inhibition constant Ki was 2.14 µM.

On to `COc1ccc(C(C#CCN2CCCC(C(=O)O)C2)(c2ccc(OC)cc2)c2ccc(OC)cc2)cc1` (racemic), for which the IC50 is 29.5 µM in assay [1] and 14.5 µM in assay [3]. Further, affinity in assay [4] was put at a Ki of 4.37 µM.

Consider `C=C=C(CN1CCCC(C(=O)O)C1)C(c1ccccc1)(c1ccccc1)c1ccccc1` (racemic), for which the Activity came to 62% in assay [8]; 80% in assay [5]; 87% in assay [6]; 54% in assay [7]; 70% in assay [2].

Take `COc1ccc(C(C#CCN2CCCC(C(=O)O)C2)(c2ccc(OC)cc2)c2nccn2C)cc1` (racemic): the Activity in assay [8] was 80%; in assay [5] it was 103%; in assay [6], 106%; in assay [7], 91%; in assay [2], 83%.

As to `COc1ccc(C(O)(C#CCN2CCCC(C(=O)O)C2)c2ccc(OC)cc2)cc1` (racemic), the Activity was 66% in assay [8]; 74% in assay [5]; 72% in assay [6]; 69% in assay [7]; 59% in assay [2].
